One test addresses T1, Androgen receptor (Homo sapiens, UniProt P10275).
T1 sequence (P10275 whole entry): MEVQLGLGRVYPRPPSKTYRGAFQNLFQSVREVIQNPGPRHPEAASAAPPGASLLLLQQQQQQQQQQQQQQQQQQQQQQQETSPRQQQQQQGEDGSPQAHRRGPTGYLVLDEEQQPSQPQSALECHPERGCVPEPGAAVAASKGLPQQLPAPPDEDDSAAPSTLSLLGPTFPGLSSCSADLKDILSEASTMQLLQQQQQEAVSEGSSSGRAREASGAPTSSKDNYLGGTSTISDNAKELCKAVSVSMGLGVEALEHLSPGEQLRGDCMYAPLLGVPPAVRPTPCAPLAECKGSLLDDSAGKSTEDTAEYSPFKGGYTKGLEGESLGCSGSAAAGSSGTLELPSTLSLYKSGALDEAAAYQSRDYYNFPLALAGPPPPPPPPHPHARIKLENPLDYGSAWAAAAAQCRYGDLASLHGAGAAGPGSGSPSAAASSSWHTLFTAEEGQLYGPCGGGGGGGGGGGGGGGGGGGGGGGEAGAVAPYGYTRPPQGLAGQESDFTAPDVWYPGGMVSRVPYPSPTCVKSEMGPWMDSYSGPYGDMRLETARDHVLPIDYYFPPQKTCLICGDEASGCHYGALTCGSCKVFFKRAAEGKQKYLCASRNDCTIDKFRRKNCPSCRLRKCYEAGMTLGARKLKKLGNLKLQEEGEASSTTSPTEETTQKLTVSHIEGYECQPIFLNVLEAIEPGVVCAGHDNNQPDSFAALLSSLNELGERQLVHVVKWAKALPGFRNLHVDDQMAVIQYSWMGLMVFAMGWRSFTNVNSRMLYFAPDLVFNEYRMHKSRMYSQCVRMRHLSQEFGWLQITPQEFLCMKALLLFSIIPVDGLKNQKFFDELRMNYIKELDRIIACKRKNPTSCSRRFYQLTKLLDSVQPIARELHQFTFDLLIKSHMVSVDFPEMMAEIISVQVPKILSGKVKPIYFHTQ
Briefly: Displacement of [3H]mibolerone from human Androgen receptor.

The target of the next test is T2, Estrogen receptor (Homo sapiens, UniProt P03372).
T2 sequence (P03372 whole entry): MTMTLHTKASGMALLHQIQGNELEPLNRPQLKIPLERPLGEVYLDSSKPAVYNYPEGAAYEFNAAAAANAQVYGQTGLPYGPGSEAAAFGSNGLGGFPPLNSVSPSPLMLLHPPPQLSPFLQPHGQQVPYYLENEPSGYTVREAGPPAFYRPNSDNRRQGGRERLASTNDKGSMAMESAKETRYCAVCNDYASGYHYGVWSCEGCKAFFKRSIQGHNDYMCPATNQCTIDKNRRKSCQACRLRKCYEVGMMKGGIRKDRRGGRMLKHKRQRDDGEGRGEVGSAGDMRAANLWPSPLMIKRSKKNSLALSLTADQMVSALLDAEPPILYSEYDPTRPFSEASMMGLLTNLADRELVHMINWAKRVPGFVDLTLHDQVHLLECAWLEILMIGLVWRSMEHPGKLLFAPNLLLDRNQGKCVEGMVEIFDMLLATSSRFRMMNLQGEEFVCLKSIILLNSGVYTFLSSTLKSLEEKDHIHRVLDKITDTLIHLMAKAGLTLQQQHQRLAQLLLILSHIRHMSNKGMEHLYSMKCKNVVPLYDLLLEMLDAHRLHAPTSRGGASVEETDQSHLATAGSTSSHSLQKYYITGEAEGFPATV
Briefly: Displacement of [3H]estradiol from human estrogen receptor alpha. The procedure, abridged:
(§1)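 Human steroid receptor (PR, MR, AR, ERα) binding measured by radioligand displacement, with IC50s determined in duplicate. Values without a range come from a single experiment, and values with a range are geometric means of repeat experiments.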
(In a radioligand displacement assay an active substance lowers the binding of a labelled ligand.)

For test [1], the target named is T3, Mineralocorticoid receptor (Homo sapiens, UniProt P08235).
T3 sequence (P08235 whole entry): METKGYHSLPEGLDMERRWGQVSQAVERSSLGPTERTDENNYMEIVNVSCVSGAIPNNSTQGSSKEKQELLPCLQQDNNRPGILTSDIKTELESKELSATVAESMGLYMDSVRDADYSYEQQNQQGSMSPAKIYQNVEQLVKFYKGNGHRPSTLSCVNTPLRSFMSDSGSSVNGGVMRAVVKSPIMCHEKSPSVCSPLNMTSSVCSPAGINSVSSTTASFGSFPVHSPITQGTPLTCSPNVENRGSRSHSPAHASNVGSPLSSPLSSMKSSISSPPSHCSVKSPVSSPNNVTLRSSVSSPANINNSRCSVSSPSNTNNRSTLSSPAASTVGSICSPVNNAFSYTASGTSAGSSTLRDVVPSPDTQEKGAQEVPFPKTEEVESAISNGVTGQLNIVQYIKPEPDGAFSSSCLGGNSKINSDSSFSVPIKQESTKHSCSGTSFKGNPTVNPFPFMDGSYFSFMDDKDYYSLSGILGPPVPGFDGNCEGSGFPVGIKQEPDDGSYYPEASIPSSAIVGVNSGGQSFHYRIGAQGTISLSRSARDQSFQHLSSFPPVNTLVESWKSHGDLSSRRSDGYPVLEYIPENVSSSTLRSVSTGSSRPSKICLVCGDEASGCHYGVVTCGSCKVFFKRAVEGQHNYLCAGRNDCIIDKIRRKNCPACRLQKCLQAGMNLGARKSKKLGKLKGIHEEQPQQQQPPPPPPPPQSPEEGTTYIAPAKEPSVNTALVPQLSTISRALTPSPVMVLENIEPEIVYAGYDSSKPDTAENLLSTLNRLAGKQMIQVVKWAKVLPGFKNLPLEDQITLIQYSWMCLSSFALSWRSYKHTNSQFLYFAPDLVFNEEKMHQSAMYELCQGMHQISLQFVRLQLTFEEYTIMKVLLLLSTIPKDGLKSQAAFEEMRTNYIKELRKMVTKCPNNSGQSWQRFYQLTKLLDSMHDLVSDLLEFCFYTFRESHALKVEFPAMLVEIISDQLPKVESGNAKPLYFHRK
Briefly: Displacement of [3H]aldosterone from human Mineralocorticoid receptor. The procedure, abridged: as §1

For `COc1cccc2c1-c1ccc(NS(C)(=O)=O)cc1C(c1cccs1)O2` (stereo not given), the IC50 (usually the point on the concentration scale where inhibition reaches its midpoint) at Androgen receptor was more than 10 µM; on Estrogen receptor, more than 10 µM; in test [1] it was 2.25 µM.
In the case of `COc1cccc2c1-c1ccc(NS(C)(=O)=O)cc1C(c1cccc(F)c1)O2` (stereo not given), the half-inhibitory concentration (IC50) on Androgen receptor is more than 10 µM; on Estrogen receptor, more than 10 µM; in test [1], 0.683 µM.
With `COc1cccc2c1-c1ccc(NS(C)(=O)=O)cc1C(c1ccc(F)cc1)O2` (stereo not given), the concentration for half-maximal inhibition (IC50) at Androgen receptor is more than 10 µM; at Estrogen receptor, more than 1 µM; in test [1] it was 2.48 µM.
For `COc1cccc2c1-c1ccc(NS(C)(=O)=O)cc1C(c1ccc(C)cc1)O2` (stereo not given) the same measures were more than 10 µM, more than 10 µM and 0.651 µM.
With `CCOc1cccc2c1-c1ccc(NS(C)(=O)=O)cc1C(c1ccccc1)O2` (stereo not given), the 50% inhibitory concentration (IC50) on Androgen receptor was more than 10 µM; on Estrogen receptor it was more than 10 µM; in test [1], 0.893 µM.

Source of the values: ChEMBL document CHEMBL1147539, “Synthesis and biological evaluation of novel, selective, nonsteroidal glucocorticoid receptor antagonists” (Bioorg Med Chem Lett, 2004).
